Compound activity: PubChem BioAssay, several laboratories
NR3A LBD binder: binders of NR3A ligand-binding domain, primary screen, biophysical, differential scanning fluorimetry, uHTS; NR3A LBD differential scanning fluorimetry, Tm shift; 0% = protein alone, 100% = glycine-bound protein; Tm shift relative to glycine control, % at 25 µM; AID 1259313, 2017; actives 2.5% (n = 340,000);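 active means melting temperature shift of at least 10% of the positive control shift, at one fixed dose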
XBP1 UPR activ: activators of adaptive XBP1 UPR arm, primary screen, cell-based, CHO-XBP1 luciferase reporter, luminescence, uHTS; AID 463104, 2010; IRE1-XBP1 UPR activation; percent of tunicamycin response, DMSO as zero; actives 0.33% (n = 330,000); activation, % at 20 µM;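 active means versus positive control, 20 µM dose yields 30% or more activation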
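Material: CHO-XBP1 cells stably carrying IRE1-XBP1-driven luciferase reporter / Amount: 1000 cells per well / Compound: 20 µM, 1% DMSO / Times: 6 h treatment, 37 °C / Detection: luciferase luminescence / Measure: % activation of reporter signal versus tunicamycin and DMSO controls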
CHOP inh: inhibitors of CHOP promoter induction, primary screen, cell-based, unfolded protein response, luciferase reporter; actives 3.8% (n = 220,000); CHO-K1 CHOP-promoter luciferase, tunicamycin-induced, 15-18 h; inhibition, % at 10 µM; AID 2732, 2010;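 active means compounds that reduced the stress-induced luciferase reporter signal by more than about 70% of percent inhibition, limit read from the data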
CHOP UPR activ: activators of apoptotic CHOP UPR arm, primary screen, cell-based, CHO-CHOP luciferase reporter, luminescence, uHTS. UPR activation; percent of tunicamycin response over DMSO baseline. actives 0.34% (n = 330,000). activation, % at 10 µM;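 active means at 10 µM dose, activation of 40% or more, normalized to positive control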
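measured by = luciferase luminescence | assay system = CHO-CHOP cells, stable luciferase reporter of PERK-eIF2a-CHOP signalling | amount = 500 reporter cells seeded per well | timing = 6 h compound exposure at 37 °C after overnight seeding | controls = positive tunicamycin 10 µg/mL, negative DMSO alone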
MPTP block: mitochondrial permeability transition pore inhibitors, primary screen, biochemical, isolated mouse mitochondria, absorbance; Ca2+ swelling absorbance, 30 min; inhibition, % at 10 µM; actives 1.4% (n = 360,000); AID 602449, 2012;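 active means inhibition of 50% or more, scaled per plate between neutral and stimulator controls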
aDG glyco act: activators of alpha-DG glycosylation, primary screen, uHTS, Pro5-aDG cells, AlphaScreen; alpha-DG glycosylation AlphaScreen (IIH6); 0% Pro5, 100% B10-LARGE cell signal; activation, % at 10 µM; actives 0.22% (n = 360,000);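 active means activation of at least 8% versus controls, or a plate z-score of at least 8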;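 further: Pro5 are CHO cells carrying HIG-tagged alpha-DG that lacks glycosylation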
Each line names hits and unclear results; the compound was inactive in the other large screens. Hits are enriched below; roughly 5.6% of the tested compounds scored in any of these assays.

Cc1c([N+](=O)[O-])c(C(=O)Nc2ccc3c(c2)OCCO3)nn1C	NR3A LBD binder 10
CC1(C)CC(=O)N(c2ccc(Cl)cc2Cl)C(=O)C1	none (no result: CHOP inh)
Nc1ccn([C@@H]2O[C@H](CNC(=O)[C@@H](Cc3cn(COCc4ccccc4)cn3)NC=O)[C@@H](O)[C@H]2O)c(=O)n1	none (no result: NR3A LBD binder, XBP1 UPR activ, CHOP inh, CHOP UPR activ)
CCCNc1nc(Nc2ccc(C)cc2)nc(N2CCCC2)n1	CHOP inh 70
CC1(C(=O)O)CCCN(C(=O)C2(c3ccc(Cl)cc3)CCCC2)C1 (centres undefined)	none (no result: NR3A LBD binder, XBP1 UPR activ, CHOP inh, CHOP UPR activ)
COC(=O)c1cc2nc(-c3ccc(C)cc3)cc(C(F)(F)F)n2n1	none
Nc1ncnc2c1ncn2[C@@H]1O[C@H](C(=O)N2CCN(c3ccc(Cl)cn3)CC2)[C@@H](O)[C@H]1O	none (no result: NR3A LBD binder, XBP1 UPR activ, CHOP inh, CHOP UPR activ)
CC(C)C(NC(=O)C(c1ccccc1)c1ccccc1)c1nc2ccccc2[nH]1 (centres undefined)	CHOP inh 77
COc1ccccc1/C=C/C(=O)OCC(=O)Nc1c(C)nn(-c2ccccc2)c1C	none (no result: CHOP inh)
COc1ccc(Cl)cc1C1=NOC2(CCC2)C(=O)N1Cc1ccc(NC(C)=O)cc1	none (no result: NR3A LBD binder, XBP1 UPR activ, CHOP inh, CHOP UPR activ)
NC(N)=NS(=O)(=O)c1ccc(N/C=C\C(=O)c2ccncc2)cc1	NR3A LBD binder 244
O=C1OC2C(O)COC23OC(O)CCC13O (centres undefined)	none (no result: NR3A LBD binder, XBP1 UPR activ, CHOP inh, CHOP UPR activ)
Cc1ccc(C)c(S(=O)(=O)N2CCN(C(=O)c3n[nH]c(=O)c4ccccc34)CC2)c1	none (no result: CHOP inh)
COc1ccc(-c2n[nH]c(C)c2-c2ccc(Cl)cc2)c(O)c1OC	CHOP inh 90
CCN1CCN(c2ccc(NC(=O)CC3OC(=O)c4ccccc43)cc2C)CC1 (centres undefined)	none (no result: NR3A LBD binder, XBP1 UPR activ, CHOP inh, CHOP UPR activ)
Cc1ccc(S(=O)(=O)NNC(=O)C2Cc3c(ccc4ccccc34)O2)cc1 (centres undefined)	none
CC(=O)N1CCc2cc(S(=O)(=O)CCC(=O)N(C)c3cc(C)ccc3C)ccc21	none (no result: CHOP inh)
COC(=O)C[C@@H]1CC[C@@H](NS(=O)(=O)c2ccc(OC)cc2)[C@@H](CO)O1	none (no result: NR3A LBD binder, XBP1 UPR activ, CHOP inh, CHOP UPR activ)
O=C(Cc1cccs1)Nc1cccc(-c2nc3ccccc3o2)c1	CHOP inh 90
COc1ccc(-n2cc(CN[C@H]3CCCCNC3=O)c(-c3cccc(F)c3)n2)cc1	none
Nc1c(-c2ccc(Cl)cc2)cnn1-c1cccc([N+](=O)[O-])c1	CHOP inh 78
CCN1CCN(CCNC(=O)c2ccc(/C=C3/Sc4ccccc4N(Cc4cccc(Cl)c4)C3=O)cc2)CC1	none
CC(=O)Nc1nc(C)c(-c2csc(Nc3ccccn3)n2)s1	NR3A LBD binder 21.8
CCCCCN1CC(=O)N2Cc3[nH]c4ccccc4c3C[C@H]2C1=O	none (no result: CHOP inh)
O/N=C/c1ccc(OCc2ccccc2)c(Br)c1	none (no result: XBP1 UPR activ, CHOP UPR activ)
Cc1ccccc1OCC(=O)Nc1ccncc1	none (no result: CHOP inh)
C/C(=N\NC(=O)c1cc(-c2cccc([N+](=O)[O-])c2)n[nH]1)c1ccccc1O	NR3A LBD binder 26, CHOP inh 94 (no result: XBP1 UPR activ, CHOP UPR activ)
CCOC(=O)c1nnc(-c2cccs2)nc1NC(C)C	none
CC(=O)Nc1ccc(NC(=O)CSc2nnc(-c3cccnc3)o2)cc1	none (no result: CHOP inh)
Cc1cccc(N2CCN(CC(=O)Nc3ccc(-n4cnnn4)cc3)CC2)c1C	CHOP inh 94.1
Cc1ccnc(NS(=O)(=O)c2ccc(N3C(=O)c4c(Cl)c(Cl)c(Cl)c(Cl)c4C3=O)cc2)n1	NR3A LBD binder 28
CCCC(=O)N(CCN1CCOCC1)c1nc2c(F)cc(F)cc2s1	none (no result: CHOP inh)
O=C(CCc1ccccc1)N1CCN(c2ccc([N+](=O)[O-])cc2)CC1	none
Cc1sc2ncnc(N(C)Cc3cccs3)c2c1C	NR3A LBD binder 11
CCOC(CN=c1nc(N(C)C)ss1)OCC	NR3A LBD binder 22 (no result: XBP1 UPR activ, CHOP inh, CHOP UPR activ)
CSCCC(NC(=O)c1ccc(Cl)cc1)C(=O)OCC(C)=O (centres undefined)	none
COc1c(-c2ccc(O)c(O)c2)oc2cc(O)cc(O)c2c1=O	NR3A LBD binder 16
CCC(=O)Nc1cccc(-c2nc3ccccc3o2)c1	none
O=C(CSc1nnnn1-c1ccc2c(c1)OCCO2)Nc1nc2c(s1)CCCC2	CHOP inh 87
O=C(O)c1ccccc1-c1ccccc1C(=O)NNc1ccccc1	NR3A LBD binder 14
O=[N+]([O-])c1ccc(N/N=C/c2ccccc2O)cc1	NR3A LBD binder 37.7 (no result: CHOP inh)
COc1ccc(C(=O)NCCNc2ccc([N+](=O)[O-])cc2)cc1	NR3A LBD binder 14
Cc1ccccc1-c1cc2nc(Oc3ccc4c(c3)OCO4)n(C)c(=O)c2s1	none (no result: NR3A LBD binder, XBP1 UPR activ, CHOP inh, CHOP UPR activ)
CC(=O)Oc1ccccc1C(=O)N(C1CCCCC1)C1CCCCC1	none (no result: CHOP inh)
CC(=O)Nc1ccc(S(=O)(=O)N2CCSC2c2ccc(Cl)cc2)cc1 (centres undefined)	none
Cc1ccc(OCC(=O)NNC(=S)NC(=O)C(C)(C)C)c(Br)c1	CHOP inh 92.0
Cc1ccc(S(=O)(=O)N(C)c2ccc(OC(=O)c3cccs3)cc2)cc1C	none (no result: CHOP inh)
CN(C)c1ccc(C(=O)N/N=C/c2cc(Br)cc(Br)c2O)cc1	CHOP inh 91
COc1ccc(C(=O)Oc2ccc(C(=S)N3CCCC3)cc2)cc1OC	CHOP inh 93.3 (no result: NR3A LBD binder, MPTP block, aDG glyco act)
Cc1cc(Oc2ccccc2)nc(-c2ccccc2)n1	CHOP inh 78
COc1ccccc1NC(=O)COc1ccc(CO)cc1Cl	NR3A LBD binder 11.0
CCOc1cc(C2c3c(oc4cc(C)c(Cl)cc4c3=O)C(=O)N2Cc2ccco2)ccc1O (centres undefined)	CHOP inh 95.8
O=C(Nc1ccc(F)cc1)c1oc2ccccc2c1NC(=O)C1CCCC1	NR3A LBD binder 13, CHOP inh 71
COc1ccc(C(=O)NNC(=S)NC(=O)c2cc(-c3ccccc3)nc3ccccc23)cc1	NR3A LBD binder 14
Cc1cccc2sc(N(CCCN(C)C)C(=O)c3nc4ccccc4s3)nc12	CHOP inh 75
CCOC(=O)C1=C(CC)Nc2ccccc2N=C1NC(=O)c1cc(S(=O)(=O)N(C)C)ccc1Cl	NR3A LBD binder 17
CCn1c(O)c(/C=C2\C=Nc3ccccc32)sc1=Nc1ccc(C)cc1	NR3A LBD binder 18
CC(=O)C(Cc1ccccc1)NC(=O)COc1ccc2c(c1)OCO2 (centres undefined)	none (no result: CHOP inh)
